MIC and Activity data for four compounds are collected here from ChEMBL document CHEMBL1777764, “Synthesis and evaluation of 1-(1H-indol-3-yl)ethanamine derivatives as new antibacterial agents” (Bioorg Med Chem, 2011).

≈ marks a conversion by molar mass, not a printed value. Some results are limits rather than exact numbers.

The subject of data set [1] is Staphylococcus aureus. The experiment in a line: Antibacterial activity against Staphylococcus aureus ATCC 25923 after 18 hrs by broth microdilution method. The format is functional. The gist of the method: (§1)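 MIC by broth microdilution per ISO 20776-1:2006 and CLSI M07-A8. Inoculum 10^6 cfu/ml in Mueller-Hinton broth with compound serially diluted, final concentrations 2 to 128 ug/ml, duplicate rows, no-drug growth control. Incubation 18 h at 37 °C. MIC taken as lowest concentration giving complete inhibition of visible growth. Each compound tested at least twice.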

Data set [2] deals with Staphylococcus aureus. The experiment in a line: Antibacterial activity against Staphylococcus aureus ATCC 29213 after 18 hrs by broth microdilution method. The format is functional. The gist of the method:
as §1

Data set [3] relates to Staphylococcus aureus. Nature of the data set: Antibacterial activity against Staphylococcus aureus ATCC 9144 after 18 hrs by broth microdilution method. It counts as functional. The gist of the method: as §1
Data set [4] deals with Staphylococcus aureus. The experiment in a line: Antibacterial activity against Staphylococcus aureus ATCC 6538 after 18 hrs by broth microdilution method. The format is functional. The gist of the method: as §1
The test system of data set [5] is Staphylococcus aureus. Nature of the data set: Antibacterial activity against Staphylococcus aureus CIP 65.6 after 18 hrs by broth microdilution method. The format is functional. The method in brief: as §1
The subject of data set [6] is Staphylococcus aureus. The experiment in a line: Antibacterial activity against Staphylococcus aureus CIP 103428 after 18 hrs by broth microdilution method. It counts as functional. The method in brief:
as §1

Data set [7] relates to Staphylococcus aureus. The experiment in a line: Antibacterial activity against methicillin-resistant Staphylococcus aureus CIP 65.25 after 18 hrs by broth microdilution method. It counts as functional. The gist of the method:
(§2)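 Broth microdilution following ISO 20776-1:2006 and CLSI M07-A8, in Mueller-Hinton broth. Inoculum was 10^6 cfu/ml, with compound serial dilutions spanning 2 to 128 ug/ml and a compound-free growth control well. Plates were incubated 18 h at 37 °C. MIC was the lowest concentration giving complete inhibition of visible growth. Each compound was tested at least twice.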

Data set [8] has as its system Staphylococcus aureus. The experiment in a line: Antibacterial activity against methicillin-resistant Staphylococcus aureus ATCC 33592 after 18 hrs by broth microdilution method. It counts as functional. The gist of the method:
as §2

Data set [9] concerns Staphylococcus aureus. The experiment in a line: Antibacterial activity against vancomycin intermediate Staphylococcus aureus […] after 18 hrs by broth microdilution method. It counts as functional. The method in brief:
as §2

The subject of data set [10] is Staphylococcus epidermidis. The experiment in a line: Antibacterial activity against Staphylococcus epidermidis ATCC 12228 after 18 hrs by broth microdilution method. It counts as functional. The method in brief: as §1
Data set [11] has as its system Staphylococcus epidermidis. The experiment in a line: Antibacterial activity against Staphylococcus epidermidis CIP 81.55 after 18 hrs by broth microdilution method. The format is functional. The method in brief:
as §1

Data set [12] relates to Staphylococcus epidermidis. The experiment in a line: Antibacterial activity against Staphylococcus epidermidis CIP 103627 after 18 hrs by broth microdilution method. The format is functional. The method in brief: as §1
The test system of data set [13] is Streptococcus pneumoniae. Nature of the data set: Antibacterial activity against Streptococcus pneumoniae ATCC 49619 after 18 hrs by broth microdilution method. It counts as functional. The following applies: ATCC 49619, 18 h. The method in brief: (§3)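 MIC by broth microdilution per ISO 20776-1:2006 and CLSI M07-A8. Inoculum 10^6 cfu/ml in Mueller-Hinton broth […]. Compound serially diluted, final 2 to 128 ug/ml, duplicate rows, no-drug growth control. Read after 18 h at 37 °C as lowest concentration fully inhibiting visible growth. At least two experiments.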

Data set [14] has as its system Streptococcus pneumoniae. Nature of the data set: Antibacterial activity against Streptococcus pneumoniae ATCC 6303 after 18 hrs by broth microdilution method. The format is functional. The following applies: ATCC 6303, 18 h. The method in brief: as §3
For a further data set, the system named is Streptococcus agalactiae. Nature of the data set: Antibacterial activity against Streptococcus agalactiae ATCC 12400 after 18 hrs by broth microdilution method. It counts as functional. The following applies: ATCC 12400, 18 h. The method in brief: as §2
A further data set has as its system Streptococcus pyogenes. The experiment in a line: Antibacterial activity against Streptococcus pyogenes CIP 104226 after 18 hrs by broth microdilution method. The format is functional. The following applies: CIP 104226, 18 h. The gist of the method:
as §2

In another data set the test system is Streptococcus mitis. Nature of the data set: Antibacterial activity against Streptococcus mitis CIP 103335 after 18 hrs by broth microdilution method. It counts as functional. The note with it: CIP 103335, 18 h. The gist of the method:
(§4)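 Broth microdilution following ISO 20776-1:2006 and CLSI M07-A8, in Mueller-Hinton broth […]. Inoculum was 10^6 cfu/ml, with compound serial dilutions spanning 2 to 128 ug/ml and a compound-free growth control well. Plates were read after 18 h at 37 °C. MIC was the lowest concentration with no visible growth. Each compound was tested at least twice.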

The test system of a further data set is Enterococcus faecium. The experiment in a line: Antibacterial activity against Enterococcus faecium CIP 54.32 after 18 hrs by broth microdilution method. The following applies: CIP 54.32, 18 h. It counts as functional. The method in brief: as §2
In another data set the test system is Enterococcus faecalis. Nature of the data set: Antibacterial activity against Enterococcus faecalis ATCC 29212 after 18 hrs by broth microdilution method. It counts as functional. The note with it: ATCC 29212, 18 h. The method in brief:
as §2

Another data set relates to Escherichia coli. Nature of the data set: Antibacterial activity against Escherichia coli ATCC 25922 after 18 hrs by broth microdilution method. The format is functional. The gist of the method:
as §2

The subject of data set [15] is KB. The experiment in a line: Cytotoxicity against human KB cells at 10 uM. It counts as cell-based.
For data set [16], the system named is HCT-116. The experiment in a line: Cytotoxicity against human HCT116 cells at 10 uM. It counts as cell-based. The note with it: hct-116, 10 µM.
For data set [17], the system named is MRC5. Nature of the data set: Cytotoxicity against human MRC5 cells at 10 uM. The note with it: mrc5, 10 µM. The format is cell-based.
Data set [18] deals with KB. Nature of the data set: Cytotoxicity against human KB cells at 1 uM. The format is cell-based.
In data set [19] the test system is HCT-116. Nature of the data set: Cytotoxicity against human HCT116 cells at 1 uM. The format is cell-based. The note with it: hct-116, 1 µM.
In data set [20] the test system is MRC5. The experiment in a line: Cytotoxicity against human MRC5 cells at 1 uM. The format is cell-based. The following applies: mrc5, 1 µM.
The subject of the next data set is Klebsiella pneumoniae. Nature of the data set: microbe, parasite or virus in culture. The following applies: ATCC 35657, 18 h.
The next data set relates to Enterobacter cloacae. The experiment in a line: microbe, parasite or virus in culture. The following applies: ATCC 13047, 18 h.
A further data set concerns Serratia marcescens. Nature of the data set: microbe, parasite or virus in culture. The note with it: CIP 103551, 18 h.
The subject of the next data set is Pseudomonas aeruginosa. Nature of the data set: microbe, parasite or virus in culture. The following applies: CIP 5933, 18 h.
A further data set deals with Acinetobacter baumannii. Nature of the data set: microbe, parasite or virus in culture. The following applies: ATCC 19606 = CIP 70.34 = JCM 6841, 18 h.
The next data set relates to Haemophilus influenzae. The experiment in a line: Antibacterial activity against Haemophilus influenzae ATCC 49766 after 18 hrs by broth microdilution method. It counts as functional. The note with it: ATCC 49766, 18 h. The method in brief:
as §4

`Cl.Cl.NCC(NO)c1c[nH]c2cc(Br)ccc12` (centres undefined): the MIC in the data set on Staphylococcus aureus [1] (ATCC 25923, 18 h) stood at 16 mg/L; in the data set with Staphylococcus aureus [2] (ATCC 29213, 18 h), 16 mg/L; with Staphylococcus aureus [3] (ATCC 9144, 18 h) it was 16 mg/L; against Staphylococcus aureus [4] (ATCC 6538, 18 h) it was 16 mg/L; in the data set on Staphylococcus aureus [5] (CIP 65.6, 18 h), 16 mg/L; with Staphylococcus aureus [6] (CIP 103428, 18 h), 16 mg/L. Besides, the MIC against Staphylococcus aureus [7] (CIP 65.25, 18 h) worked out at 16 mg/L; with Staphylococcus aureus [8] (ATCC 33592, 18 h), 16 mg/L; in the data set on Staphylococcus aureus [9] it was 16 mg/L; in [10] (ATCC 12228, 18 h) it was 16 mg/L; in data set [11] (CIP 81.55, 18 h) it was 16 mg/L; in data set [12] (CIP 103627, 18 h) it was 16 mg/L. In addition, the MIC in the data set on Streptococcus pneumoniae [13] was 64 mg/L; against Streptococcus pneumoniae [14] it was 64 mg/L; against Streptococcus agalactiae, 128 mg/L; with Streptococcus pyogenes it was 128 mg/L; against Streptococcus mitis it was 128 mg/L; against Enterococcus faecium, > 128 mg/L. Further, the MIC was > 128 mg/L in the data set with Enterococcus faecalis; 32 mg/L against Escherichia coli (ATCC 25922, 18 h); 64 mg/L in the data set on Klebsiella pneumoniae; 64 mg/L with Enterobacter cloacae; 64 mg/L in the data set on Serratia marcescens; 64 mg/L in the data set on Pseudomonas aeruginosa. The compound further showed an MIC against Acinetobacter baumannii of 64 mg/L. In addition, the Activity result with KB [15], with HCT-116 [16], in the data set on MRC5 [17], in the data set on KB [18], with HCT-116 [19] and in the data set with MRC5 [20] was “Non-toxic” each time.

With `CO/N=C(\C(=O)N[C@@H]1C(=O)N2C(C(=O)O)=C(COC(C)=O)CS[C@H]12)c1csc(N)n1` [CEFOTAXIME], the MIC against Streptococcus pneumoniae [13] amounted to 0.125 mg/L (≈ 0.274 µM); against Streptococcus pneumoniae [14] it was 0.125 mg/L (≈ 0.274 µM); with Streptococcus agalactiae, 0.016 mg/L (≈ 0.0351 µM); in the data set on Streptococcus pyogenes, 0.016 mg/L (≈ 0.0351 µM); against Streptococcus mitis it was 0.016 mg/L (≈ 0.0351 µM); in the data set with Enterococcus faecium, 0.5 mg/L (≈ 1.1 µM). The MIC was found to be 0.5 mg/L (≈ 1.1 µM) in the data set on Enterococcus faecalis and 0.032 mg/L (≈ 0.0703 µM) against Haemophilus influenzae.

In the case of GENTAMICIN, the MIC with Staphylococcus aureus [1], in the data set with Staphylococcus aureus [2], against Staphylococcus aureus [3], in the data set with Staphylococcus aureus [4], in the data set on Staphylococcus aureus [5] and against Staphylococcus aureus [6] was 0.125 mg/L each time. Moreover, the MIC against Staphylococcus aureus [7] was 0.25 mg/L; in the data set on Staphylococcus aureus [8], 0.25 mg/L; against Staphylococcus aureus [9], > 64 mg/L; in data set [10], 0.125 mg/L; in [11], 0.125 mg/L; in data set [12], 0.125 mg/L. Moreover, the MIC against Escherichia coli was 1 mg/L.

On to `O=C(O)c1cn(C2CC2)c2cc(N3CCNCC3)c(F)cc2c1=O` [CIPROFLOXACIN], for which the MIC amounted to 0.5 mg/L (≈ 1.51 µM) against Staphylococcus aureus [1] (ATCC 25923, 18 h); 0.5 mg/L (≈ 1.51 µM) with Staphylococcus aureus [2] (ATCC 29213, 18 h); 0.5 mg/L (≈ 1.51 µM) against Staphylococcus aureus [3] (ATCC 9144, 18 h); 0.5 mg/L (≈ 1.51 µM) in the data set with Staphylococcus aureus [4] (ATCC 6538, 18 h); 0.5 mg/L (≈ 1.51 µM) in the data set with Staphylococcus aureus [5] (CIP 65.6, 18 h); 0.5 mg/L (≈ 1.51 µM) in the data set with Staphylococcus aureus [6] (CIP 103428, 18 h). For the same compound, the MIC in the data set on Staphylococcus aureus [9] amounted to 32 mg/L (≈ 96.6 µM); in [10] (ATCC 12228, 18 h), 0.25 mg/L (≈ 0.754 µM); in [11] (CIP 81.55, 18 h), 0.25 mg/L (≈ 0.754 µM); in data set [12] (CIP 103627, 18 h) it was 0.25 mg/L (≈ 0.754 µM); with Streptococcus agalactiae it was 0.25 mg/L (≈ 0.754 µM); against Streptococcus pyogenes, 0.25 mg/L (≈ 0.754 µM). In addition, the MIC is 0.25 mg/L (≈ 0.754 µM) against Streptococcus mitis; 1 mg/L (≈ 3.02 µM) against Enterococcus faecium; 1 mg/L (≈ 3.02 µM) in the data set on Enterococcus faecalis; 0.064 mg/L (≈ 0.193 µM) against Escherichia coli (ATCC 25922, 18 h); 0.5 mg/L (≈ 1.51 µM) in the data set on Haemophilus influenzae.
